PMI act hi M6P – activators of human phosphomannose isomerase at near-saturating mannose 6-phosphate; actives 0.34% (n = 190,000); coupled PMI enzyme assay, resazurin fluorescence, 20 min; stronger effect = higher value; 1 = untreated enzyme, 0 = substrate-free blank; P34949; AID 1216; activation factor at 20 µM;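 active = activation factor of 2 or more at 20 µM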
Target sequence (P34949 whole entry, looked up): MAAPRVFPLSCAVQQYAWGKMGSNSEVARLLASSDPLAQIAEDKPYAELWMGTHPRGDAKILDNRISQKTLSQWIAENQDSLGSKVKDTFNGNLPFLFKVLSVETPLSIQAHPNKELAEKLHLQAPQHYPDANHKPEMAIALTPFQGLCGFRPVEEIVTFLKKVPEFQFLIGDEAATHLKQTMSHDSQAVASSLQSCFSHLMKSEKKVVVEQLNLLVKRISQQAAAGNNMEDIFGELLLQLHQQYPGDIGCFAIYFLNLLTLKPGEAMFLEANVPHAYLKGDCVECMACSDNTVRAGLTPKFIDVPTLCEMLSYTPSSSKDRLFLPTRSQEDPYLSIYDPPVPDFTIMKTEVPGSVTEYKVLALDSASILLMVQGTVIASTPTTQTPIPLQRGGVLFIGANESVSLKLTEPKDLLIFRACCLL
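Technique: Diaphorase-driven resazurin-to-resorufin fluorescence, excitation 544, emission 590 nm | Assay system: Human PMI in coupled enzyme assay | Times: Enzyme reaction with compound 20 min at room temperature | Medium: HEPES-buffered pH 7.4 with magnesium and detergent | Reagent: Mannose-6-phosphate 1.0 mM (near-saturating) plus 0.22 mM NADP+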
Diaph act CS – activates diaphorase or chemically reduces, flagging diaphorase assay artifacts; Diaphorase/resazurin coupled assay, resorufin fluorescence, 16 min; stronger effect = higher value; 1 = vehicle wells, 0 = NADH-free wells; activation factor at 20 µM; actives 0.005% (n = 190,000); AID 1229;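 active = diaphorase activity raised at least twofold by the compound at 20 µM; inactive = activation factor below 2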
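Material: purified diaphorase enzyme from Clostridium kluyveri; Also added: 0.114 mM NADH and 0.1 mM resazurin, final amounts; Doses: single compound dose of 20 µM, 1% DMSO final; Times: 16 min enzyme reaction, ambient temperature; Detection: resorufin fluorescence, excitation 544 nm, emission 590 nm; Measure: increased resorufin signal from activators or reducing compounds.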
PMI act – phosphomannose isomerase (human) activation | P34949 | purified human PMI, coupled resazurin fluorescence, 20 min; stronger effect = higher value; 1 = vehicle control, 0 substrate-free wells | AID 1214 | actives 0.005% (n = 190,000) | activation factor at 20 µM;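 active = activation factor of 2 or more at 20 µM, relative to plate controls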
Diaphorase inh – diaphorase inhibition or chemical oxidation counter-screen | AID 1217 | diaphorase resazurin-to-resorufin fluorescence, NADH, 16 min; bacterial (C. kluyveri) enzyme, not human | actives 0.69% (n = 190,000) | inhibition, % at 20 µM;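 active = primary screen inhibition at 20 µM above a set limit, cut at about 50% in these data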
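System: Bacterial diaphorase enzyme (C. kluyveri) | Incubation: 16-min room-temperature incubation before reading | Benchmarks: No-NADH positive control and DMSO neutral control | Measured by: Resorufin fluorescence 544/590 nm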
G6PDH CS – inhibits Leuconostoc G6PDH, flagging false hits in G6PDH-based assays; Purified L. mesenteroides G6PDH, diaphorase/resazurin coupled fluorescence, 45 min; inhibition, % at 5 µM; actives 0.12% (n = 200,000); in the data active = inhibition above about 50%
Hits are given with their value; . = inactive; / = not tested or not shown. Only some compounds are listed: those with a hit (about 1.1% of all), similar ones and a draw of the others.

SMILES	PMI act hi M6P	Diaph act CS	PMI act	Diaphorase inh	G6PDH CS
CCNC(=S)Nc1cc(Cl)ccc1Oc1ccccc1	.	.	.	.	.
Cc1cc(=O)[nH]c(N/N=C/c2ccc(OC(=O)c3cccnc3)cc2)n1	.	.	.	.	.
Cc1ccc(NC(=S)NCC(C)C)cc1	.	.	.	.	.
CN(C)CCN(Cc1cc2cc3c(cc2[nH]c1=O)OCCO3)C(=S)NCC1CCCO1 (stereo unspecified)	.	.	.	50.1	.
CCOC(=O)c1nc2cc3n(c(CC(C)C)c-2c1C)CC(C)=C3C	2.4	.	.	.	.
Clc1cccc(Cl)c1CNc1ccc(N2CCCC2)cc1	.	.	.	76.5	.
Cc1ccc(CO/N=C/c2c(O)cc(C)oc2=O)cc1	.	.	.	.	.
COc1cc(NS(C)(=O)=O)cc(OC)c1OC	.	.	.	.	.
CC(=O)OCCCNc1cc(SCc2ccco2)c2nonc2c1[N+](=O)[O-]	.	.	.	87	.
COc1ccc(N2CC(C(=O)N/N=C/c3ccccc3)CC2=O)cc1 (stereo unspecified)	.	.	.	.	.
Cc1cc([N+](=O)[O-])nn1CC(=O)NNC(=S)Nc1ccc([N+](=O)[O-])cc1	.	.	.	62	.
O=C(N/N=C/c1ccncc1)c1cccc(NC(=O)c2ccc(Cl)cc2)c1	2.4	.	.	.	.
CCNC(=S)NNC(=O)c1cc(Br)cs1	.	.	.	.	.
C=C(C)CNC(=S)N/N=C/c1c(F)cccc1F	.	.	.	.	.
COCCN1C(=O)Cc2c1nc(N)c1c(N)nc(N3CCN(c4ccc(F)cc4)CC3)c(C#N)c21	.	.	.	.	.
Cc1ccc(O)c(N=Cc2cc(Cc3ccccc3)cc([N+](=O)[O-])c2O)c1	.	.	.	64	.
O=C(Cn1ncc(Cl)c(Cl)c1=O)N1CCN(S(=O)(=O)c2ccc3ccccc3c2)CC1	.	.	.	.	.
COc1ccccc1CNC(=S)Nc1ccc2nc(N3CCN(C)CC3)cc(C)c2c1	.	.	.	.	.
CSC1=C(C#N)C(c2ccccc2)C(C(C)=O)=C(C)N1 (stereo unspecified)	.	.	.	.	.
Cc1ccc(N2C(N)=C(C#N)C(c3cc(CN4CCOCC4)cs3)C3=C2CC(C)(C)CC3=O)cc1 (stereo unspecified)	.	.	.	.	.
CCNC(=O)C(=O)N/N=C/c1cc([N+](=O)[O-])ccc1O	.	.	.	53.2	.
O=C(CSc1nc2ccccc2n1CCc1ccccc1)c1ccc(O)c(O)c1	.	.	.	63	.
O=C(c1ccccc1)c1c[nH]c(C(=O)NCc2cccnc2)c1	.	.	.	.	.
O=C1C2=C(c3ccccc31)[N+](=O)C1CCCCC1N2[O-] (stereo unspecified)	.	.	.	76.2	.
CCCNC(=O)c1csc2c1CCCCC2	.	.	.	.	.
SMILES	PMI act hi M6P	Diaph act CS	PMI act	Diaphorase inh	G6PDH CS
CCOc1ccc(-n2c(C)cc(/C=C3/C(=N)N4C(=NC3=O)SN=C4S(C)(=O)=O)c2C)cc1	2.1	.	.	.	.
COc1ccc2cc(C(c3nnnn3C3CCCC3)N3CCc4ccccc4C3)c(=O)[nH]c2c1 (stereo unspecified)	.	.	.	56	.
CCCC(=O)OCCNc1cc(SCc2ccco2)c2nonc2c1[N+](=O)[O-]	.	.	.	71	.
Fc1cccc2sc(Nc3nc4ccccc4s3)nc12	.	.	.	.	.
O=C(Nc1ccc(N2C(=O)C3C4C=CC(C4)C3C2=O)cc1)Nc1cccnc1 (stereo unspecified)	.	.	.	.	.
CC(Oc1ccc(Cl)cc1Cl)c1ccn[nH]1 (stereo unspecified)	.	.	.	.	.
N#Cc1c2c(c(-c3ccccc3Cl)[nH]c1=S)CCCC2	2.4	.	.	.	.
Cc1ccc2cc(CCNC(=O)c3ccc(S(=O)(=O)N4CCCCC4)cc3)c(=O)[nH]c2c1	.	.	.	72	.
CCOC(=O)C1=C(Cc2ccc(F)cc2)C(=O)c2ccccc2C1=O	.	.	.	.	61.8
CCc1nnc(NCC(=O)N2CCc3ccccc32)s1	2.2	.	.	.	.
CCCSc1nc2cc(C)c(C)cc2n1CC(C)O (stereo unspecified)	2.3	.	.	.	.
CC(C)CN=Cc1c(O)c([N+](=O)[O-])cc2oc3c(c12)CCCC3	.	.	.	56.2	.
C#CCOCCOCCOCCNc1nc(N2CCN(C(=O)C(Cc3cc4ccccc4[nH]3)n3cc(C(N)Cc4ccc(O)cc4)nn3)CC2)nc(N2CCN(C(=O)C(Cc3cc4ccccc4[nH]3)n3cc(C(N)Cc4ccc(O)cc4)nn3)CC2)n1 (stereo unspecified)	.	2	.	.	.
COc1ccc(N2C3=C(CC4=C2CCCC4=O)C(=O)CCC3)cc1	.	.	.	64	.
COc1ccc2oc(=O)c(/C(C)=N/Nc3ccccc3)cc2c1	2.5	.	.	.	.
COc1ccc(NC(=O)COc2cccnc2[N+](=O)[O-])cc1OC	.	.	.	.	.
O=c1/c(=C/c2ccc(O)c([N+](=O)[O-])c2)sc2nc3ccccc3n12	.	.	.	112.8	.
COc1ccc2nc(-n3c(O)c(C4=c5ccccc5=NC4=O)[nH]c3=S)sc2c1	.	.	.	52.0	.
Cc1cc2nc[nH]c2cc1[N+](=O)[O-]	.	.	.	.	.
CCCCCOc1ccc(/C=c2\sc3nc(=O)c(-c4ccccc4)nn3c2=O)cc1OC	.	.	.	.	.
CCc1ccc(C2C(C#N)=C(N)SC(N)=C2C#N)s1	.	.	.	.	.
Cc1ccc(C2C(C#N)=C(N)SC(N)=C2C#N)o1	.	.	.	66	.
Cc1ccccc1-c1nsc(SCC(=O)c2ccc(Cl)cc2)n1	.	.	.	.	.
COc1cc(NC(c2ccccc2)c2ccccc2)cc(OC)c1OC	.	.	.	76.7	.
CC(=O)c1sc(N/N=C2\CC3CCC2(C)C3(C)C)nc1C (stereo unspecified)	/	/	/	/	.
SMILES	PMI act hi M6P	Diaph act CS	PMI act	Diaphorase inh	G6PDH CS
O=C(Nc1ccc(C(=O)O)cc1)Nc1ccc(F)cc1F	.	.	.	.	.
C=CCOc1c(CNc2ccc3[nH]c(=O)[nH]c3c2)cccc1OC	/	/	/	/	.
Cc1ccc2nc(Cl)c(/C=N/Nc3nc(C)cc(C)n3)c(=O)n2c1	.	.	.	.	.
O=C(N/N=C/c1ccc(OCc2ccccc2)cc1)c1ccncc1	.	.	.	.	.
CCCSc1nc2cc(C)c(C)cc2n1CC(O)CO (stereo unspecified)	.	.	.	.	.
CCO[C@H]1OC(C(=O)N2CCOCC2)=C[C@@H](C)[C@@H]1CCCO	.	.	.	.	.
CCCNC(=O)c1nn2cc(Br)cnc2c1Br	.	.	.	.	.

Screening data from PubChem BioAssay.
